In brackets after ≈: the same amount, converted by molar mass.

In one experiment the test system is Platelet. Kind of experiment: Inhibition of arachidonic acid-induced platelet aggregation in human platelet-rich plasma. The format is functional, cell-free. In outline: (§1)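 Citrated human PRP from forearm-vein blood (3.8% citrate 1:9, spun 1250 rpm for 18 min at room temperature), adjusted to […] with PPP. Platelets stirred at 1000 rpm and preincubated 3 min at 37 °C with compound or 0.25% DMSO. Inducers were ADP 6 µM, adrenalin 2 µM, arachidonic acid 100 µM, or collagen. Turbidimetric aggregometry read-out; IC50 given as mean ± SE.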
As to `OC[C@H]1O[C@@H](Oc2cc(O)cc(/C=C/c3ccc(O)cc3)c2)[C@H](O)[C@@H](O)[C@@H]1O` [PICEID], the IC50 stood at 57.2 µg/mL (≈ 147 µM).

Another experiment deals with Platelet. As to the kind of experiment: Inhibition of adenosine diphosphate-induced platelet aggregation in human platelet-rich plasma. The format is functional, cell-free. In outline: as §1
`COc1ccc(/C=C/c2cc(O)cc(O[C@@H]3O[C@H](CO)[C@@H](O)[C@H](O)[C@H]3O)c2)cc1`: the IC50 stood at 300 µg/mL (≈ 742 µM). `COc1ccc(/C=C\c2cc(O)cc(O)c2)cc1` displayed an IC50 of 101 µg/mL (≈ 415 µM).

Turning to `COc1ccc(/C=C/c2cc(O[C@@H]3O[C@H](CO)[C@@H](O)[C@H](O)[C@H]3O)cc(O[C@@H]3O[C@H](CO)[C@@H](O)[C@H](O)[C@H]3O)c2)cc1`, the IC50 stood at 300 µg/mL (≈ 530 µM). As for `COc1ccc(/C=C/c2cc(OC)c(OC)c(OC)c2)c(O[C@@H]2O[C@H](CO)[C@@H](O)[C@H](O)[C@H]2O)c1`, the IC50 was found to be 300 µg/mL (≈ 627 µM). The compound `COc1ccc(/C=C\c2cc(O[C@@H]3O[C@H](CO)[C@@H](O)[C@H](O)[C@H]3O)cc(O[C@@H]3O[C@H](CO)[C@@H](O)[C@H](O)[C@H]3O)c2)cc1` registered an IC50 of 300 µg/mL (≈ 530 µM). The compound `COc1ccc(/C=C\c2cc(O)cc(O[C@@H]3O[C@H](CO)[C@@H](O)[C@H](O)[C@H]3O)c2)cc1` had an IC50 of 198 µg/mL (≈ 490 µM). `COc1ccc(/C=C/c2cc(OC)c(OC)c(OC)c2)c(O)c1` displayed an IC50 of 300 µg/mL (≈ 948 µM). In turn, `COc1ccc(/C=C\c2cc(OC)c(OC)c(OC)c2)cc1O` [COMBRETASTATIN A4] showed an IC50 of 75.2 µg/mL (≈ 238 µM). Turning to `COc1ccc(/C=C\c2cc(OC)c(OC)c(OC)c2)c(O)c1O` [COMBRETASTATIN A-1], the IC50 is 60.6 µg/mL (≈ 182 µM). Compound `OC[C@H]1O[C@@H](Oc2cc(O)cc(/C=C/c3ccc(O)cc3)c2)[C@H](O)[C@@H](O)[C@@H]1O` [PICEID] showed an IC50 of 84.9 µg/mL (≈ 217 µM).

Compound `COc1ccc(/C=C/c2cc(O)cc(O)c2)cc1` [RESVERATROL 4'-METHYL ETHER] had an IC50 of 119 µg/mL (≈ 492 µM). As for `OC[C@H]1O[C@@H](Oc2cc(O)cc(/C=C\c3ccc(O)cc3)c2)[C@H](O)[C@@H](O)[C@@H]1O` [Z-PICEID], the IC50 was found to be 120 µg/mL (≈ 308 µM).

The subject of a further experiment is Platelet. As to the kind of experiment: Inhibition of collagen-induced platelet aggregation in human platelet-rich plasma. The format is functional, cell-free. In outline: as §1
Turning to `COc1ccc(/C=C\c2cc(O)cc(O)c2)cc1`, the IC50 came to 33.9 µg.

(Values after ChEMBL document CHEMBL1158326, “Isolation, synthesis, and antiplatelet aggregation activity of resveratrol 3-O-beta-D-glucopyranoside and related compounds” (J Nat Prod, 1997).)
